# In ChEMBL document CHEMBL4619807, “Exploration of Alternative Scaffolds for P2Y14 Receptor Antagonists Containing a Biaryl Core” (J Med Chem, 2020):
# Active and inactive are the calls of the source. The calls are words filed in the database; no cut-off is given here.
# Tests used:
# P2Y purinoceptor 14 [1] = target: T1, P2Y purinoceptor 14 (Homo sapiens, UniProt Q15391); assay: Inhibition of MRS4174 binding to human P2Y14R expressed in CHO cells pre-incubated for 30 mins before MRS4174 addition and further incubated for 30 mins at pH 7.4 by flow cytomtery based competitive fluorescence assay; type: cell-based
# T1 sequence (Q15391 whole entry): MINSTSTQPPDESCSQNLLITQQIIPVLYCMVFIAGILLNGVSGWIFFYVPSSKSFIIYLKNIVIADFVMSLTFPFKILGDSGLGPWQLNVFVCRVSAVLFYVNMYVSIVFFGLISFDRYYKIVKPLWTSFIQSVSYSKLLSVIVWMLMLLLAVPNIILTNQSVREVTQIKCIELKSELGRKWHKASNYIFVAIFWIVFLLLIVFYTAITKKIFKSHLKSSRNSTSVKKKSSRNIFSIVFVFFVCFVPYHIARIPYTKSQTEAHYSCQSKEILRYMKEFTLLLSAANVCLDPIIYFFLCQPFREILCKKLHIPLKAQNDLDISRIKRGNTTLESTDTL
# P2Y purinoceptor 14 [2] = target: T2, P2Y purinoceptor 14 (Mus musculus, UniProt Q9ESG6); assay: Inhibition of MRS4174 binding to mouse P2Y14R expressed in HEK293 cells pre-incubated for 30 mins before MRS4174 addition and further incubated for 30 mins by flow cytomtery based competitive fluorescence assay; type: cell-based
# T2 sequence (Q9ESG6 whole entry): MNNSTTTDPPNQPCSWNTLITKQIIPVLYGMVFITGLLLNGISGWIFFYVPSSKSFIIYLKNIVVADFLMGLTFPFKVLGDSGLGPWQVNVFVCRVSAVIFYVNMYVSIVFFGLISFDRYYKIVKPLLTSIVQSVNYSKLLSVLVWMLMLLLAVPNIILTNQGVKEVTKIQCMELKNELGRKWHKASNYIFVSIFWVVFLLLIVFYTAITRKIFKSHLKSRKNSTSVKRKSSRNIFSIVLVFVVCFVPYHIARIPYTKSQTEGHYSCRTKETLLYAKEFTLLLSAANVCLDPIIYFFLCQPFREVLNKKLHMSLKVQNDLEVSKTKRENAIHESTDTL
# Method in brief: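 Competitive whole-cell binding in HEK293 cells stably expressing N-terminally HA-tagged mouse P2Y14R, grown in a 24-well plate to 80–90% confluency. Antagonist given at 1 nM–100 μM in serum-containing EMEM for 30 min at 37 °C, then tracer added at 20 nM final for 30 min.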
# Homo sapiens = species: Homo sapiens; assay: Selectivity index, ratio of IC50 for inhibition of MRS4174 binding to human P2Y14R expressed in CHO cells to IC50 for inhibition of MRS4174 binding to mouse P2Y14R expressed in […] cells; type: cell-based
# Method in brief: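 Ratio of human to mouse IC50 from fluorescent-tracer binding. Human P2Y14R was in CHO cells in a 96-well format. Mouse P2Y14R was in HEK293 cells, with 30 min antagonist pre-incubation and then 20 nM tracer for 30 min at 37 °C. Both read by flow cytometry.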
# [3] = target: Delta-type opioid receptor (Homo sapiens, UniProt P41143); assay: Binding affinity to DOR (unknown origin)
# Sequence of Delta-type opioid receptor (P41143 whole entry): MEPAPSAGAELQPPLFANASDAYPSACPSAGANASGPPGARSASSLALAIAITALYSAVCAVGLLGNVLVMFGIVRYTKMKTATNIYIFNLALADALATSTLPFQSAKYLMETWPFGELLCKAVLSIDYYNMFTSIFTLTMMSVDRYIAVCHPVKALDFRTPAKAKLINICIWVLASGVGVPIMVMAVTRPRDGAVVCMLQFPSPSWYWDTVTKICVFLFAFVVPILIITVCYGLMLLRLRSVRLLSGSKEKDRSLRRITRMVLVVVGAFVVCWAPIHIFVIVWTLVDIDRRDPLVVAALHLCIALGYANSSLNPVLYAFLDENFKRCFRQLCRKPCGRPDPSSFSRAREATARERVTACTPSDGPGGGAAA
# [4] = Binding affinity to sigma 2 receptor (unknown origin); set-up: species or system Homo sapiens
# [5] = Aqueous solubility at pH 7.4 by pION method; type: physicochemical
# Method in brief: (§1)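 Equilibrium aqueous solubility measured by the pION method at pH 4.0 and at pH 7.4, in μg/mL; mean ± SD.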
# [6] = Aqueous solubility at pH 4 by pION method; type: physicochemical; method in brief: as §1
# [7] = Lipophilicity, change in Constant K of the compound by RP-HPLC analysis relative to PPTN; type: physicochemical
# Method in brief: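 Lipophilicity taken from reversed-phase HPLC retention time on a C18 column. Elution used a 20 min gradient of 10 to 100% acetonitrile in 10 mM triethylammonium acetate. Reported as Δk against the reference antagonist.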
# [8] = Bioavailability in rat at 1 to 10 mg/kg, ip; type: ADME, organism-based; conditions: in vivo
# Method in brief: (§2)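 Rats dosed intraperitoneally at 1, 3 and 10 mg/kg and intravenously at 0.5 mg/kg. Solubilizing vehicle was aqueous DMSO. Plasma concentrations followed over time up to 12 h. Bioavailability derived from ip exposure relative to the iv dose.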
# [9] = Cmax in rat at 10 mg/kg, ip after 3 to 4 hrs; type: ADME, organism-based; set-up: dose 10 mg/kg, route intraperitoneal; conditions: in vivo; method in brief: as §2
# [10] = Tmax in rat at 10 mg/kg, ip; type: ADME, organism-based; conditions: in vivo; method in brief: as §2
# [11] = Drug level in rat at 10 mg/kg, ip after 12 hrs; type: ADME, organism-based; conditions: in vivo; method in brief: as §2
# [12] = Plasma concentration in rat at 1 mg/kg, ip after 2 hrs; type: ADME, organism-based; method in brief: as §2
# [13] = Plasma concentration in rat at 1 mg/kg, ip after 4 hrs; type: ADME, organism-based; method in brief: as §2
# [14] = Half life in rat at 1 mg/kg, ip; type: ADME, organism-based; conditions: in vivo
# [15] = Permeability from apical to basolateral side in human Caco2 cells; type: ADME, cell-based; conditions: caco-2
# HepG2 = assay: Toxicity in human HepG2 cells; type: cell-based
# [16] = Stability in simulated intestinal fluid assessed as compound remaining level at 120 mins; type: physicochemical; conditions: simulated gi fluid, 2 h
# [17] = Stability in simulated gastric fluid assessed as compound remaining level at 120 mins; type: physicochemical; conditions: simulated gi fluid, 2 h
# Cytochrome P450 2C9 = Cytochrome P450 2C9 (Homo sapiens, UniProt P11712); assay: Inhibition of CYP2C9 (unknown origin); type: ADME
# Sequence of Cytochrome P450 2C9 (P11712 whole entry): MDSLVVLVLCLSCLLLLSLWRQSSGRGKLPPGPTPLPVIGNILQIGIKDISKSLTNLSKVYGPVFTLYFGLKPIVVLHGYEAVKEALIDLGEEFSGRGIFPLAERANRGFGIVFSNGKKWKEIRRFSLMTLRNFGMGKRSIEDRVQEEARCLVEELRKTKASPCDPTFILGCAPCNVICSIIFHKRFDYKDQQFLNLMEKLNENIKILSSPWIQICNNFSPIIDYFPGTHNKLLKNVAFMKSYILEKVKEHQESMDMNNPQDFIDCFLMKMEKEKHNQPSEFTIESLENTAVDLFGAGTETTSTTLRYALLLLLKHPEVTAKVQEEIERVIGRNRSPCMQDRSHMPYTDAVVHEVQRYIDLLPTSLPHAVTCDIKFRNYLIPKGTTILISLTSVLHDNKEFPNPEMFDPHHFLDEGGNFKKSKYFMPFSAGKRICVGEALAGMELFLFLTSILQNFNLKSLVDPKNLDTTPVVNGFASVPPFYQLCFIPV
# Cytochrome P450 2C19 = Cytochrome P450 2C19 (Homo sapiens, UniProt P33261); assay: Inhibition of CYP2C19 (unknown origin); type: ADME
# Sequence of Cytochrome P450 2C19 (P33261 whole entry): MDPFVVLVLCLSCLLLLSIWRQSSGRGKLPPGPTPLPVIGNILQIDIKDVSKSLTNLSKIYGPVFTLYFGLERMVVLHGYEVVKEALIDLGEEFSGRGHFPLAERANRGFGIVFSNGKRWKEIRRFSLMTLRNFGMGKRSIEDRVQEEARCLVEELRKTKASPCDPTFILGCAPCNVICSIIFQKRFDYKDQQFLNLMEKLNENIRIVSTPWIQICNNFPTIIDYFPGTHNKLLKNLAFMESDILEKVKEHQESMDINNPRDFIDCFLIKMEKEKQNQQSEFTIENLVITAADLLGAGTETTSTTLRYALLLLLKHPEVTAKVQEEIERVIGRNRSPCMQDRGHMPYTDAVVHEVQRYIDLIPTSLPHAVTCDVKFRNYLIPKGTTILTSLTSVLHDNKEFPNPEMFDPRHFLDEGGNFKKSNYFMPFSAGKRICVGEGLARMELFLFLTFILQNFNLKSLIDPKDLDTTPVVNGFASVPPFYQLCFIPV
# Cytochrome P450 2D6 = Cytochrome P450 2D6 (Homo sapiens, UniProt P10635); assay: Inhibition of CYP2D6 (unknown origin); type: ADME
# Sequence of Cytochrome P450 2D6 (P10635 whole entry): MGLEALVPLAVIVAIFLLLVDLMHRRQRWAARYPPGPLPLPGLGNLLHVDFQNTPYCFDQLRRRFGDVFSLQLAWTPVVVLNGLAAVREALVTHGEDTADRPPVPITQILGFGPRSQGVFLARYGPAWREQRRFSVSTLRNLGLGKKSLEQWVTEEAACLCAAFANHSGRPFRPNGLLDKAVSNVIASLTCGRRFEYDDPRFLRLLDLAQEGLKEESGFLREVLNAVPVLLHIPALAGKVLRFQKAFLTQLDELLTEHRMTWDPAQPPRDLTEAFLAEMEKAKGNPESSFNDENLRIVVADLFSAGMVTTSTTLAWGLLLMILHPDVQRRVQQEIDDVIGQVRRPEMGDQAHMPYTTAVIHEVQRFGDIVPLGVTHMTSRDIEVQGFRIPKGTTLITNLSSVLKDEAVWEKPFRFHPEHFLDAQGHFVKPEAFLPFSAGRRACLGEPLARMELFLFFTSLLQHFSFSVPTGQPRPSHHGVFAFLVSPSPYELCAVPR
# [18] = Stability in human plasma assessed as compound remaining level at 120 mins; type: ADME, cell-free; conditions: 2 h
# [19] = Stability in rat plasma assessed as compound remaining level at 120 mins; type: ADME, cell-free; conditions: 2 h
# [20] = Stability in mouse plasma assessed as compound remaining level at 120 mins; type: ADME, cell-free; conditions: 2 h
# [21] = Half life in mouse liver microsomes; type: ADME, Microsome
# [22] = Half life in rat liver microsomes; type: ADME, Microsome
# [23] = Half life in human liver microsomes; type: ADME, Microsome
# [24] = target: Voltage-gated inwardly rectifying potassium channel KCNH2 (Homo sapiens, UniProt Q12809); assay: Inhibition of human ERG
# Sequence of Voltage-gated inwardly rectifying potassium channel KCNH2 (Q12809 whole entry): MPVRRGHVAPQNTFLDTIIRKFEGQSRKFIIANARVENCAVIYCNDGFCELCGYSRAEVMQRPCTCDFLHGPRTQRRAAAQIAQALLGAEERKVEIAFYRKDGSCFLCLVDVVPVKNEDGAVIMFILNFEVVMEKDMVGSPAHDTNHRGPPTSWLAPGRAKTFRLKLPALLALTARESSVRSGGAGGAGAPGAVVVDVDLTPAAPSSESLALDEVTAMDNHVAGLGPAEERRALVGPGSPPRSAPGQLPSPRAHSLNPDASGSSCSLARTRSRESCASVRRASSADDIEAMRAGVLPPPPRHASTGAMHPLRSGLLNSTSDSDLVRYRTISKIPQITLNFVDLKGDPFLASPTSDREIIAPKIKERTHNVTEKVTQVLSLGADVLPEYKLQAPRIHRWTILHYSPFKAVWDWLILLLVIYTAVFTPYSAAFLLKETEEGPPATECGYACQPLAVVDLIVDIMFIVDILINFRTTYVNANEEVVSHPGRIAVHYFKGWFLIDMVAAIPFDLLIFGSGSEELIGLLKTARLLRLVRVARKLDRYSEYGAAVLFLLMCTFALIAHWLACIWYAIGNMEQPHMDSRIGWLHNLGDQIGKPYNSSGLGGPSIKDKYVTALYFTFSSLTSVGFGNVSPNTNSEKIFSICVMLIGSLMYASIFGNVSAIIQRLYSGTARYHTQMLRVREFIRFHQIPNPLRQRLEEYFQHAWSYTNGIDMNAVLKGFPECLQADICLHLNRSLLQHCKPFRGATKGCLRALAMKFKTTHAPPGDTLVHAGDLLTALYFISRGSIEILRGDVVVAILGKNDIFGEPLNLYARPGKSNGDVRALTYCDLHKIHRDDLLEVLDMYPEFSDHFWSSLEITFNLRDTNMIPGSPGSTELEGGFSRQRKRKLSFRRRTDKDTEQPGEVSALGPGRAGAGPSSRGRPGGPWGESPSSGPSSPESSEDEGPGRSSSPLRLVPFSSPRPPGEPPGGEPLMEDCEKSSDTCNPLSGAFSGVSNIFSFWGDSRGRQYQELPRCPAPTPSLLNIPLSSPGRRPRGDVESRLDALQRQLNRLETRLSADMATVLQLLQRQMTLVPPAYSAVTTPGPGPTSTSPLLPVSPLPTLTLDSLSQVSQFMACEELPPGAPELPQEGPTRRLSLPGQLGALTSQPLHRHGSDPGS
# [25] = Half life in rat at 0.5 mg/kg, iv; type: ADME, organism-based; conditions: in vivo
# Cannabinoid receptor 1 [26] = target: T3, Cannabinoid receptor 1 (Homo sapiens, UniProt P21554); assay: Agonist activity at CB1 receptor (unknown origin)
# T3 sequence (P21554 whole entry): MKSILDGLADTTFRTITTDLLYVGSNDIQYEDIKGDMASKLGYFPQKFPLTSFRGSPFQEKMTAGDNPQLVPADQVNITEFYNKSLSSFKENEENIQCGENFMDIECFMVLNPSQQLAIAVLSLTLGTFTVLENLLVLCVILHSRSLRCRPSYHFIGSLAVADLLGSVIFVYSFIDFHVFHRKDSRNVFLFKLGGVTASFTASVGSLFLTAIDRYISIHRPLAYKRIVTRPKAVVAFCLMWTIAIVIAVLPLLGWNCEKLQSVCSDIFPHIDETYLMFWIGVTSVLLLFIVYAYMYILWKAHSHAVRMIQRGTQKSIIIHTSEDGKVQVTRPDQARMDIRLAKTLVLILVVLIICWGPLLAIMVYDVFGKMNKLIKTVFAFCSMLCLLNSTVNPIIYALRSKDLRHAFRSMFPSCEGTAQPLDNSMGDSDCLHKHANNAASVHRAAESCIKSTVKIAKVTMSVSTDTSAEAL
# Method in brief: (§3)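 Tested through the Psychoactive Drug Screening Program as functional agonist and antagonist at CB1 and CB2 cannabinoid receptors, with an upper test concentration of 10 μM.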
# Cannabinoid receptor 1 [27] = target: T3, Cannabinoid receptor 1; assay: Antagonist activity at CB1 receptor (unknown origin); method in brief: as §3
# Cannabinoid receptor 2 [28] = target: T4, Cannabinoid receptor 2 (Homo sapiens, UniProt P34972); assay: Agonist activity at CB2 receptor (unknown origin); method in brief: as §3
# T4 sequence (P34972 whole entry): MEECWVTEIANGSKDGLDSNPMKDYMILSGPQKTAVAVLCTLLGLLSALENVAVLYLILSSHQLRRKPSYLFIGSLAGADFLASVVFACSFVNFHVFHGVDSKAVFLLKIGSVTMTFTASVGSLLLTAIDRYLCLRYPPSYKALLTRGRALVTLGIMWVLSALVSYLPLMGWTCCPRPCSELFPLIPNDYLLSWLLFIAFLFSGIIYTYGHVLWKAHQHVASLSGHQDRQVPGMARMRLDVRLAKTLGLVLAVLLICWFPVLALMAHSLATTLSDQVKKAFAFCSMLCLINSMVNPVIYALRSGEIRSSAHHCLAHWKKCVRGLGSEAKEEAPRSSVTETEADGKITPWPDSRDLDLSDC
# Cannabinoid receptor 2 [29] = target: T4, Cannabinoid receptor 2; assay: Antagonist activity at CB2 receptor (unknown origin); method in brief: as §3
# [30] = Unbound fraction in human plasma; type: ADME, cell-free
# Method in brief: (§4)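 Plasma protein binding measured at 10 μM compound in human and mouse plasma, expressed as percent unbound (mean ± SD). Verapamil and warfarin were positive controls.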
# [31] = Unbound fraction in mouse plasma; type: ADME, cell-free; method in brief: as §4
# Mus musculus = assay: Antiasthmatic activity in Aspergillus oryzae protease-mediated C57BL/6J mouse model of allergic asthma assessed as reduction in eosinophil infiltration in bronchoalveolar lavage fluid at 10 mg/kg, ip dosed 30 mins before OVA aerosol challenge and measured 2 days post-challenge by cell differential count assay; type: functional, organism-based
# [32] = Solubility in 10% DMSO in water; type: physicochemical; conditions: buffer
# Method in brief: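 Compound dissolved in DMSO without basification, then diluted with water to 10% DMSO at 1 mg/mL. Solubility was judged by the absence of precipitation on dilution.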
# P2Y purinoceptor 14 [33] = target: T1, P2Y purinoceptor 14; assay: cell-based
# P2Y purinoceptor 14 [34] = target: T1, P2Y purinoceptor 14; assay: cell-based; remark: listed apart in the source
# P2Y purinoceptor 14 [35] = target: T1, P2Y purinoceptor 14; assay: cell-based; remark: listed apart in the source
# D(1B) dopamine receptor = D(1B) dopamine receptor (Homo sapiens, UniProt P21918); assay: Binding affinity to dopamine D5 receptor (unknown origin)
# Sequence of D(1B) dopamine receptor (P21918 whole entry): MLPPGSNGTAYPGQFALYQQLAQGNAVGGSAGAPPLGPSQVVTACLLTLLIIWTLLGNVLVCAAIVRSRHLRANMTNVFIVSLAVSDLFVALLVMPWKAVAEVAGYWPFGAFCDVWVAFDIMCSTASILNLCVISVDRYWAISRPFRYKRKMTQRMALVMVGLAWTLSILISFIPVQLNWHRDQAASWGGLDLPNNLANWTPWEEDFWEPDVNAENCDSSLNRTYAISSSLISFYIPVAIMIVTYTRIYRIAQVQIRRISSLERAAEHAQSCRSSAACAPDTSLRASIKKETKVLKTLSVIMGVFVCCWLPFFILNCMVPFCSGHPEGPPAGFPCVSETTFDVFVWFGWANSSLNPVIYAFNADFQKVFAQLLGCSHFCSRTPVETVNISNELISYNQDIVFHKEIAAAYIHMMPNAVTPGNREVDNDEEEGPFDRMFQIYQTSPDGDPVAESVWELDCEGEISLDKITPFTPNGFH
# Translocator protein = Translocator protein (Homo sapiens, UniProt P30536); assay: Binding affinity to TSPO receptor (unknown origin)
# Sequence of Translocator protein (P30536 whole entry): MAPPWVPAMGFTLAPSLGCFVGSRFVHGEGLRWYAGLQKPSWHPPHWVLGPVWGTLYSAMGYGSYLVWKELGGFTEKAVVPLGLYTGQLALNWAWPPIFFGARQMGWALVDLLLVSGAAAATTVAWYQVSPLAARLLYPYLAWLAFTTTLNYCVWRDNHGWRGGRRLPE
compound,measurement,setting,value
O=C(O)c1cc(-c2ccc(C34CCNCC3C4)cc2)cc(-n2cc(-c3ccc(C(F)(F)F)cc3)nn2)c1 (stereo not drawn),IC50,P2Y purinoceptor 14 [1],359 nM
same,IC50,P2Y purinoceptor 14 [2],1160 nM
same,Ratio IC50,Homo sapiens,3.3
same,Ki,[3],2630 nM
same,Ki,[4],300 nM
O=C(O)c1cc(-c2ccc(C34CCN(CC3)CC4)cc2)cc(-n2cc(-c3ccc(C(F)(F)F)cc3)nn2)c1,IC50,P2Y purinoceptor 14 [1],105 nM
same,IC50,P2Y purinoceptor 14 [2],845 nM
same,solubility,"[5]; aqueous, read-out: solubility",0.1 to 1.1 µg/mL
same,solubility,"[6]; aqueous, read-out: solubility",2.8 to 14.5 µg/mL
same,fold change (FC),[7],-0.09
same,bioavailability,[8],100%
same,Cmax,[9],900 ng/mL
same,Tmax,[10],3 to 4 h
same,Drug uptake,[11],200 to 400 ng/kg
same,concentration at 2 h,[12],206 nM
same,concentration at 4 h,[13],163 nM
same,half-life,[14],4.6 h
same,Papp,[15],0.09 ×10⁻⁶ cm/s
same,IC50,HepG2,> 20000 nM
same,Stability,[16],102%
same,Stability,[17],106%
same,IC50,Cytochrome P450 2C9,> 30000 nM
same,IC50,Cytochrome P450 2C19,> 30000 nM
same,IC50,Cytochrome P450 2D6,> 30000 nM
same,Stability,[18],86.8%
same,Stability,[19],89.4%
same,Stability,[20],79.5%
same,t1/2,[21],5.18 h
same,t1/2,[22],1.8 h
same,t1/2,[23],3.2 h
same,IC50,[24],16800 nM
same,half-life,[25],0.72 h
O=C(O)c1cc(-c2ccc(C3CCNCC3)cc2)cc(-c2cn(-c3ccc(C(F)(F)F)cc3)nn2)c1,Ki,[3],3790 nM
same,EC50,Cannabinoid receptor 1 [26],> 10000 nM
same,EC50,Cannabinoid receptor 1 [27],> 10000 nM
same,EC50,Cannabinoid receptor 2 [28],> 10000 nM
same,EC50,Cannabinoid receptor 2 [29],> 10000 nM
same,Fu,[30],1.25%
same,Fu,[31],1.33%
same,Activity,Mus musculus,Active
O=C(O)c1cc(-c2ccc(C34CCN(CC3)CC4)cc2)c2ccc(-c3ccc(C(F)(F)F)cc3)cc2c1,IC50,P2Y purinoceptor 14 [2],21.4 nM
same,solubility,[32],1000 µg/mL
same,solubility,"[5]; aqueous, read-out: solubility",0.44 to 0.55 µg/mL
same,solubility,"[6]; aqueous, read-out: solubility",1.5 to 14.3 µg/mL
same,fold change (FC),[7],1.24
same,bioavailability,[8],100%
same,Cmax,[9],900 ng/mL
same,Tmax,[10],3 to 4 h
same,Drug uptake,[11],200 to 400 ng/kg
same,concentration at 2 h,[12],165 nM
same,concentration at 4 h,[13],292 nM
same,half-life,[14],5.1 h
same,IC50,HepG2,> 20000 nM
same,Activity,Mus musculus,Active
same,Stability,[18],100%
same,Stability,[20],100%
same,t1/2,[21],1.12 h
same,t1/2,[22],1.33 h
same,t1/2,[23],> 4 h
same,half-life,[25],3.46 h
same,IC50,P2Y purinoceptor 14 [33],38.1 nM
same,IC50,P2Y purinoceptor 14 [34],57 nM
same,IC50,P2Y purinoceptor 14 [35],84.5 nM
C[N+]12CCC(c3ccc(-c4cc(C(=O)O)cc5cc(-c6ccc(C(F)(F)F)cc6)ccc45)cc3)(CC1)CC2,IC50,P2Y purinoceptor 14 [1],38.3 nM
same,IC50,P2Y purinoceptor 14 [2],56.3 nM
same,solubility,[5]; buffer,1.72 µg/mL
same,solubility,[6]; buffer,2.24 µg/mL
same,fold change (FC),[7],0.24
same,Fu,[30],1.13%
same,Fu,[31],0.94%
O=C(O)c1cc(-c2ccc(N3CCNCC3)cc2)cc(-n2cc(-c3ccc(C(F)(F)F)cc3)nn2)c1,Ratio IC50,Homo sapiens,2.1
same,Ki,[4],6700 nM
O=C(O)c1cc(-c2ccc(C3CCNCC3)cc2)cc(-n2cc(-c3ccc(C(F)(F)F)cc3)nn2)c1,Activity,Mus musculus,inactive
CC(=O)N1CCC(c2ccc(-c3cc(C(=O)O)cc4cc(-c5ccc(C(F)(F)F)cc5)ccc34)cc2)CC1,Ki,D(1B) dopamine receptor,4380 nM
same,Ki,Translocator protein,510 nM
same,solubility,[5]; buffer,2.32 µg/mL
same,solubility,[6]; buffer,0.09 µg/mL
same,Activity,Mus musculus,Active
